Experimental data of several laboratories.
Compare with care: the assays were run in different laboratories.
Target: Mitogen-activated protein kinase 8 (MAPK8, Homo sapiens, UniProt P45983)

| SMILES | test | setting | quantity | result |
| --- | --- | --- | --- | --- |
| Cc1ccc(NC(=O)c2ccnc(C(F)(F)F)c2)cc1-c1cc(OCCO)nc(N2CCOCC2)c1 | binding | 1 µM | remaining binding | 80% |
| C#Cc1cc(-c2cc(Nc3nc(N[C@@H](C)c4ccc(F)cn4)ncc3Cl)n[nH]2)ccc1C=O | enzyme activity, inhibitor | 0.2 µM | inhibition | 9.62% |
| CO[C@@H]1[C@H](N(C)C(=O)c2ccccc2)C[C@H]2O[C@]1(C)n1c3ccccc3c3c4c(c5c6ccccc6n2c5c31)C(=O)NC4 | enzyme activity, inhibitor | 1 µM | inhibition | 22% |
| CCCCC(=O)Nc1ccc(-c2ccc3ncn(CCC)c(=O)c3c2)cn1 | binding, competition with immobilised ligand | 0.5 µM | remaining binding | 52% |
| C=CC(=O)N1CCC([C@@H]2CCNc3c(C(N)=O)c(-c4ccc(Oc5ccccc5)cc4)nn32)CC1 | enzyme activity, inhibitor | 1 µM | inhibition | 21% |
| C#Cc1cnc(Nc2ccnc(CO)c2)nc1Nc1ccccc1S(C)(=O)=NC#N (stereo not drawn) | cell-free assay | 1 µM | remaining signal | 54% |
| C1=C/COCc2cc(ccc2OCCN2CCCC2)Nc2nccc(n2)-c2cccc(c2)COC/1 | cell-free assay | 0.1 µM | remaining signal | 12% |
| C[C@H]1CC[C@H](n2c3cnccc3c3cnc(Nc4ccc5c(n4)CCN(C(=O)CO)C5)nc32)CC1 | binding | 1 µM | remaining binding | 7% |
| N#Cc1ccc(NC(=O)Nc2ccccc2)cc1 | cell-free assay, competition with immobilised ligand | 25 µM | remaining binding | 78% |
